# Results as given in ChEMBL document CHEMBL3352237, “Synthesis and biological evaluation of novel peptide BF2 as an antibacterial agent against clinical isolates of vancomycin-resistant enterococci” (J Med Chem, 2014).
# Columns and labels:
# Enterococcus [1] = experiment: Antibacterial activity against Enterococcus infected in Wistar albino rat assessed as reduction in cell count at MIC, iv after 1 hr relative to control; assay type: functional; design: scale not given: the % may be the effect or the level left
# Procedure, shortened: (§1)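 Female Wistar albino rats, 40−45 days old, 125−150 g, 5 groups of 3. Enterococci were grown to log phase in MH broth, centrifuged at 1000g for 15 min, and diluted in PBS to 4 × 10^6 CFU/mL. Rats were inoculated i.v. and treated i.v. 1 h later with 12.5, 25 or 37.5 mg/kg peptide, PBS vehicle, or linezolid 25 mg/kg. Tail-vein blood taken 1 h post-treatment was plated on blood agar, incubated overnight at 37 °C, and colonies counted.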
# Enterococcus faecium [2] = experiment: Bactericidal activity against vancomycin-resistant Enterococcus faecium clinical isolate 18906 after 24 hrs by two-fold serial dilution method; assay type: functional; details: isolate 18906, 24 h
# Enterococcus faecium [3] = experiment: Antibacterial activity against vancomycin-resistant Enterococcus faecium clinical isolate 23/240 after overnight incubation by two-fold serial dilution method; assay type: functional
# Enterococcus faecalis [4] = experiment: Antibacterial activity against vancomycin-resistant Enterococcus faecalis clinical isolate 21/235 after overnight incubation by two-fold serial dilution method; assay type: functional
# Enterococcus faecium [5] = experiment: Bactericidal activity against vancomycin-resistant Enterococcus faecium clinical isolate 8/224 after 24 hrs by two-fold serial dilution method; assay type: functional; details: isolate 8/224, 24 h
# Enterococcus faecalis [6] = experiment: Antibacterial activity against vancomycin-resistant Enterococcus faecalis clinical isolate 5642 after overnight incubation by two-fold serial dilution method; assay type: functional
# Enterococcus faecalis [7] = experiment: Antibacterial activity against vancomycin-resistant Enterococcus faecalis clinical isolate 387702 after overnight incubation by two-fold serial dilution method; assay type: functional
# Enterococcus faecalis [8] = experiment: Antibacterial activity against vancomycin-resistant Enterococcus faecalis clinical isolate 27728 after overnight incubation by two-fold serial dilution method; assay type: functional
# Enterococcus faecalis [9] = experiment: Antibacterial activity against vancomycin-resistant Enterococcus faecalis clinical isolate 5814 after overnight incubation by two-fold serial dilution method; assay type: functional
# Enterococcus faecium [10] = experiment: Bactericidal activity against vancomycin-resistant Enterococcus faecium clinical isolate 31386 after 24 hrs by two-fold serial dilution method; assay type: functional; details: isolate 31386, 24 h
# Enterococcus faecalis [11] = experiment: Bactericidal activity against vancomycin-resistant Enterococcus faecalis clinical isolate 22626 after 24 hrs by two-fold serial dilution method; assay type: functional; details: isolate 22626, 24 h
# Enterococcus [12] = experiment: Bactericidal activity against vancomycin-resistant Enterococcus ATCC 51299 after 24 hrs by two-fold serial dilution method; assay type: functional; details: ATCC 51299, 24 h
# Enterococcus faecium [13] = experiment: Antibacterial activity against vancomycin-resistant Enterococcus faecium clinical isolate 14643 after overnight incubation by two-fold serial dilution method; assay type: functional
# Enterococcus faecium [14] = experiment: Bactericidal activity against vancomycin-resistant Enterococcus faecium clinical isolate 16475 after 24 hrs by two-fold serial dilution method; assay type: functional; details: isolate 16475, 24 h
# Enterococcus faecalis [15] = experiment: Bactericidal activity against vancomycin-resistant Enterococcus faecalis clinical isolate 7670 after 24 hrs by two-fold serial dilution method; assay type: functional; details: isolate 7670, 24 h
# Enterococcus faecalis [16] = experiment: Antibacterial activity against vancomycin-resistant Enterococcus faecalis clinical isolate 7077 after overnight incubation by two-fold serial dilution method; assay type: functional
# Enterococcus faecium [17] = experiment: Antibacterial activity against vancomycin-resistant Enterococcus faecium clinical isolate 29/203 after overnight incubation by two-fold serial dilution method; assay type: functional
# Enterococcus faecium [18] = experiment: Bactericidal activity against vancomycin-resistant Enterococcus faecium clinical isolate […] after 24 hrs by two-fold serial dilution method; assay type: functional; details: isolate 27/1691, 24 h
# Enterococcus [19] = experiment: Antibacterial activity against Enterococcus infected in Wistar albino rat assessed as reduction in cell count at 3 times MIC, iv after 1 hr relative to control; assay type: functional; design: scale not given: the % may be the effect or the level left; procedure, shortened: as §1
# Enterococcus faecalis [20] = experiment: Bactericidal activity against vancomycin-resistant Enterococcus faecalis clinical isolate 27728 after 24 hrs by two-fold serial dilution method; assay type: functional; details: isolate 27728, 24 h
# HEK293 = experiment: Cytotoxicity against HEK293 cells at 100 to 400 uM after 48 to 72 hrs by MTT assay; assay type: cell-based; details: human, hek293, 400 µM
# Enterococcus faecalis [21] = experiment: Bactericidal activity against vancomycin-resistant Enterococcus faecalis clinical isolate 5814 after 24 hrs by two-fold serial dilution method; assay type: functional; details: isolate 5814, 24 h
# Enterococcus faecium [22] = experiment: Antibacterial activity against vancomycin-resistant Enterococcus faecium clinical isolate 31176 after overnight incubation by two-fold serial dilution method; assay type: functional
# Enterococcus faecium [23] = experiment: Antibacterial activity against vancomycin-resistant Enterococcus faecium clinical isolate 13246 after overnight incubation by two-fold serial dilution method; assay type: functional
# Enterococcus faecium [24] = experiment: Bactericidal activity against vancomycin-resistant Enterococcus faecium clinical isolate 7/27 after 24 hrs by two-fold serial dilution method; assay type: functional; details: isolate 7/27, 24 h
# Enterococcus faecium [25] = experiment: Antibacterial activity against vancomycin-resistant Enterococcus faecium clinical isolate 5396 after overnight incubation by two-fold serial dilution method; assay type: functional
# Enterococcus faecium [26] = experiment: Antibacterial activity against vancomycin-resistant Enterococcus faecium clinical isolate 12/266 after overnight incubation by two-fold serial dilution method; assay type: functional
# Enterococcus faecium [27] = experiment: Antibacterial activity against vancomycin-resistant Enterococcus faecium clinical isolate 30/48 after overnight incubation by two-fold serial dilution method; assay type: functional
# Enterococcus faecalis [28] = experiment: Antibacterial activity against vancomycin-resistant Enterococcus faecalis clinical isolate 6093 after overnight incubation by two-fold serial dilution method; assay type: functional
# Enterococcus faecium [29] = experiment: Antibacterial activity against vancomycin-resistant Enterococcus faecium clinical isolate 151495 after overnight incubation by two-fold serial dilution method; assay type: functional
# Enterococcus faecium [30] = experiment: Bactericidal activity against vancomycin-resistant Enterococcus faecium clinical isolate 27/221 after 24 hrs by two-fold serial dilution method; assay type: functional; details: isolate 27/221, 24 h
# Enterococcus faecium [31] = experiment: Bactericidal activity against vancomycin-resistant Enterococcus faecium clinical isolate 31176 after 24 hrs by two-fold serial dilution method; assay type: functional; details: isolate 31176, 24 h
# Enterococcus faecium [32] = experiment: Antibacterial activity against vancomycin-resistant Enterococcus faecium clinical isolate 3864 after overnight incubation by two-fold serial dilution method; assay type: functional
# Enterococcus faecium [33] = experiment: Bactericidal activity against vancomycin-resistant Enterococcus faecium clinical isolate 17301 after 24 hrs by two-fold serial dilution method; assay type: functional; details: isolate 17301, 24 h
# Enterococcus faecium [34] = experiment: Antibacterial activity against vancomycin-resistant Enterococcus faecium clinical isolate 15/213 after overnight incubation by two-fold serial dilution method; assay type: functional
# Enterococcus [35] = experiment: Antibacterial activity against vancomycin-resistant Enterococcus ATCC 51299 after overnight incubation by two-fold serial dilution method; assay type: functional
# Enterococcus faecalis [36] = experiment: Bactericidal activity against vancomycin-resistant Enterococcus faecalis clinical isolate 21/235 after 24 hrs by two-fold serial dilution method; assay type: functional; details: isolate 21/235, 24 h
# Enterococcus faecium [37] = experiment: Antibacterial activity against vancomycin-resistant Enterococcus faecium clinical isolate 10177 after overnight incubation by two-fold serial dilution method; assay type: functional
# Enterococcus faecalis [38] = experiment: Bactericidal activity against vancomycin-resistant Enterococcus faecalis clinical isolate 6093 after 24 hrs by two-fold serial dilution method; assay type: functional; details: isolate 6093, 24 h
# Enterococcus [39] = experiment: Bactericidal activity against vancomycin-resistant Enterococcus ATCC 29212 assessed as log reduction at 2 times MIC after 60 to 120 mins by serial dilution method; assay type: functional
# Procedure, shortened: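 Time-kill assay: enterococci exposed to peptide at 2× MIC, with viable counts read as log10 CFU/mL over a 60–120 min exposure. Run on ATCC 29212 and a clinical isolate.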
substance,measurement,setting,value
H-RWRLLLLKKH-OH,Activity,Enterococcus [1],73%
same,MBC,Enterococcus faecium [2],25 µg/mL
same,MIC,Enterococcus faecium [3],12.5 µg/mL
same,MIC,Enterococcus faecalis [4],12.5 µg/mL
same,MBC,Enterococcus faecium [5],25 µg/mL
same,MIC,Enterococcus faecalis [6],12.5 µg/mL
same,MIC,Enterococcus faecalis [7],6.25 µg/mL
same,MIC,Enterococcus faecalis [8],6.25 µg/mL
same,MIC,Enterococcus faecalis [9],12.5 µg/mL
same,MBC,Enterococcus faecium [10],25 µg/mL
same,MBC,Enterococcus faecalis [11],25 µg/mL
same,MBC,Enterococcus [12],25 µg/mL
same,MIC,Enterococcus faecium [13],6.25 µg/mL
same,MBC,Enterococcus faecium [14],25 µg/mL
same,MBC,Enterococcus faecalis [15],25 µg/mL
same,MIC,Enterococcus faecalis [16],12.5 µg/mL
same,MIC,Enterococcus faecium [17],12.5 µg/mL
same,MBC,Enterococcus faecium [18],25 µg/mL
same,Activity,Enterococcus [19],82%
same,MBC,Enterococcus faecalis [20],25 µg/mL
same,Activity,HEK293,Non-toxic
same,MBC,Enterococcus faecalis [21],25 µg/mL
same,MIC,Enterococcus faecium [22],6.25 µg/mL
same,MIC,Enterococcus faecium [23],12.5 µg/mL
same,MBC,Enterococcus faecium [24],25 µg/mL
same,MIC,Enterococcus faecium [25],6.25 µg/mL
same,MIC,Enterococcus faecium [26],6.25 µg/mL
same,MIC,Enterococcus faecium [27],12.5 µg/mL
same,MIC,Enterococcus faecalis [28],12.5 µg/mL
same,MIC,Enterococcus faecium [29],6.25 µg/mL
same,MBC,Enterococcus faecium [30],25 µg/mL
same,MBC,Enterococcus faecium [31],25 µg/mL
same,MIC,Enterococcus faecium [32],6.25 µg/mL
same,MBC,Enterococcus faecium [33],25 µg/mL
same,MIC,Enterococcus faecium [34],6.25 µg/mL
same,MIC,Enterococcus [35],25 µg/mL
same,MBC,Enterococcus faecalis [36],25 µg/mL
same,MIC,Enterococcus faecium [37],12.5 µg/mL
same,MBC,Enterococcus faecalis [38],25 µg/mL
same,MBC,Enterococcus [39],25 µg/mL
